High-throughput results: PubChem BioAssay, several laboratories
TbMetRS inhib = Trypanosoma brucei MetRS inhibition | purified T. brucei MetRS, ATP depletion, Kinase-Glo luminescence | inhibition, % at 11.9 µM | actives 0.4% (n = 360,000) | AID 624268;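 active = inhibition above a per-plate cutoff of the control wells' mean inhibition plus 3 SD, cut at about 5.5% in these data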;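 note: 0% = DMSO wells median and 100% = median of wells with control inhibitor compound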
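Test system: purified T. brucei MetRS enzyme. Also added: ATP, methionine and E. coli bulk tRNA substrates. Compound: 11.9 µM single point. Schedule: 15 min enzyme-compound preincubation, 2 h reaction, 10 min detection, 25 °C. Signal: luciferase luminescence of residual ATP, Kinase-Glo. Evaluation: percent inhibition versus plate control medians. Controls: DMSO wells, low control.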
iPSC survival up = enhancers of human iPSC single-cell survival; hiPSC single-cell survival, ATPlite luminescence; 100% = ROCK inhibitor wells, 0% = DMSO; survival enhancement, % at 20 µM; actives 0.044% (n = 360,000); AID 602274; in the data active = survival enhancement above about 18%;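 note: cells exposed to compounds for 16 hours before the ATP read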
Exocytosis inh = blocks lytic granule exocytosis. AID 651702. actives 0.66% (n = 360,000). TALL-104 LAMP-1 surface exposure, flow cytometry; cells stimulated with thapsigargin and PMA. inhibition, % at 10 µM;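 active = inhibition above about 55%, limit read from the data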
ABCB6 inh MLPCN = human ABCB6 transporter inhibition; Q9NP58; K562-ABCB6 porphyrin accumulation, flow cytometry, 1 h; stronger effect = lower value; fluorescence ratio to DMSO, % at 10 µM; actives 0.19% (n = 360,000);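 active = fluorescence ratio to DMSO below 75%, the collection mean minus 3 SD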;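 note: signal is porphyrin accumulated inside mitochondria; 100% equals median channel fluorescence of DMSO control wells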
MC4R antag cAMP = antagonists of human melanocortin 4 receptor (MC4R); P32245; MC4R-expressing cells, MTII-stimulated cAMP, LANCE TR-FRET; inhibition, % at 6.5 µM; actives 0.48% (n = 360,000); AID 540295;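 active = inhibition above its plate's cutoff, the mean of tested wells on that plate plus 3 SD, cut at about 29% in these data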;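 note: 0% = Melanotan II alone and 100% = Melanotan II plus saturating MCL0020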
Target sequence (P32245 whole entry, looked up): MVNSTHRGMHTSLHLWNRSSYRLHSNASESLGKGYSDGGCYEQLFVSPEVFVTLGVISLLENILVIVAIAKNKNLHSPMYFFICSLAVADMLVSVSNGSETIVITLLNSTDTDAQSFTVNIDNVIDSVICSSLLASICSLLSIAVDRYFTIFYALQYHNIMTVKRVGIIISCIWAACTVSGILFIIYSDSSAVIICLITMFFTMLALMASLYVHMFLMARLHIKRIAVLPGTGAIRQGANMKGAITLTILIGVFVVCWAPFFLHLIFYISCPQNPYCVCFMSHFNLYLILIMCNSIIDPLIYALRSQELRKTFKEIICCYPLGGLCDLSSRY
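Assay system: human MC4R-expressing U2OS cells; reagent: Melanotan II stimulation of cells; dosing: 6.5 µM single dose; timing: compound 30 min, challenge 1 h, detection 1 h; signal: TR-FRET cAMP assay; replicates: one well per compound, no replicates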
MC4R barr agon = agonists of human melanocortin 4 receptor (MC4R) beta-arrestin; actives 0.98% (n = 360,000); U2OS MC4R beta-arrestin complementation, luminescence; percent of melanotan II response, DMSO zero; activation, % at 8.9 µM; P32245;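 active = activation above a per-plate cutoff, the mean activation of sample wells on that plate plus 3 SD, cut at about 8% in these data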
Numbers without * were called inactive. Most compounds without a hit are left out; they make up all but 2.6% or so of the library.

For CCOc1ccc(C(=O)Nc2nc(C)c(C(=O)OC)s2)cc1 the results were TbMetRS inhib -0.6, iPSC survival up -0.7, Exocytosis inh -1.0, ABCB6 inh MLPCN 95.0, MC4R antag cAMP 11.4 and MC4R barr agon 8.3*.
`CC(=O)Nc1ccc(Nc2nc(C(F)(F)F)nc3c2nnn3Cc2ccccc2Cl)cc1` gave TbMetRS inhib -1.1, iPSC survival up -0.8, Exocytosis inh -11.0, ABCB6 inh MLPCN 96.0, MC4R antag cAMP 21.8 and MC4R barr agon 8.9*.
COC(=O)c1c(NC(=S)NN2CCN(C)CC2)sc2c1CCC(C)C2 (stereo unspecified) was read as TbMetRS inhib -1.2, iPSC survival up -3.8, Exocytosis inh 64.0*, ABCB6 inh MLPCN 88.0, MC4R antag cAMP 5.4 and MC4R barr agon 0.0.
`COc1ccc(/C=C2\SC(=O)N(CC(=O)Nc3ccc(F)cc3)C2=O)cc1O` gave TbMetRS inhib 0.4, iPSC survival up -0.6, Exocytosis inh -9.4, ABCB6 inh MLPCN 106.0, MC4R antag cAMP 10.8 and MC4R barr agon 9.2*.
`Cc1c(Cl)cccc1NC(=O)COC(=O)CCc1nc2ccccc2n1-c1ccccc1` gave TbMetRS inhib 0.3, iPSC survival up 2.1, Exocytosis inh 2.7, ABCB6 inh MLPCN 105.0, MC4R antag cAMP 14.0 and MC4R barr agon 8.3*.
Screening CCOc1cccc(-c2nn(-c3ccccc3)cc2/C=C(/C#N)C(=O)NCCCn2ccnc2)c1 returned TbMetRS inhib 0.0, iPSC survival up -0.4, Exocytosis inh 68.1*, ABCB6 inh MLPCN 97.0, MC4R antag cAMP 0.7 and MC4R barr agon 5.8.
Cc1ccc(-c2ccc(=O)n(CC(=O)N3CCN(c4cccc(C)c4)C(C)C3)n2)cc1 (stereo unspecified) was read as TbMetRS inhib -0.1, iPSC survival up -1.3, Exocytosis inh 3.8, ABCB6 inh MLPCN 99.0, MC4R antag cAMP 16.9 and MC4R barr agon 7.0.
O=C(O)c1cc(S(=O)(=O)N(Cc2ccccc2)c2ccc(Cl)cc2)ccc1Cl was read as TbMetRS inhib -0.8, iPSC survival up 0.3, Exocytosis inh 2.2, ABCB6 inh MLPCN 107.0, MC4R antag cAMP -7.1 and MC4R barr agon -0.8.
`O=C(O)COc1ccc(/C=C/C(=O)c2ccc(C3CCCCC3)cc2)cc1` gave TbMetRS inhib -0.3, iPSC survival up -0.7, Exocytosis inh 8.4, ABCB6 inh MLPCN 100.0, MC4R antag cAMP -8.7 and MC4R barr agon 8.8*.
Screening C[C@H]1C=C(C(=O)NCc2nc3ccccc3[nH]2)O[C@@H](OCc2ccc(CO)cc2)C1 returned TbMetRS inhib 23.9*, iPSC survival up 1.6, Exocytosis inh -8.3, ABCB6 inh MLPCN 88.0, MC4R antag cAMP 2.7 and MC4R barr agon -1.7.
For COc1ccccc1-c1cc(C(=O)Nc2ccccc2SC)no1 the results were TbMetRS inhib -1.4, iPSC survival up 0.8, Exocytosis inh 4.5, ABCB6 inh MLPCN 91.0, MC4R antag cAMP -8.3 and MC4R barr agon 8.7*.
`Cc1cccc(OCCNC(=S)NC(=O)c2cncc(Br)c2)c1` gave TbMetRS inhib -0.4, iPSC survival up -0.2, Exocytosis inh -13.3, ABCB6 inh MLPCN 106.0, MC4R antag cAMP 0.4 and MC4R barr agon 9.3*.
`O=S(=O)(NCC1CCCO1)c1cc(Cl)ccc1Cl` (stereo unspecified) gave TbMetRS inhib -0.7, iPSC survival up 0.1, Exocytosis inh -4.9, ABCB6 inh MLPCN 103.0, MC4R antag cAMP -0.4 and MC4R barr agon 0.6.
Screening N#Cc1ccc(Cl)cc1NC(=O)CN1C(=O)C(=O)N(CCC2=CCCCC2)C1=O returned TbMetRS inhib -0.6, iPSC survival up 1.6, Exocytosis inh -10.8, ABCB6 inh MLPCN 91.0, MC4R antag cAMP 5.6 and MC4R barr agon 2.3.
Cc1ccc(O)c(CNc2cnc3ccccc3c2)c1 was read as TbMetRS inhib -0.1, iPSC survival up -0.6, Exocytosis inh 1.3, ABCB6 inh MLPCN 100.0, MC4R antag cAMP 1.5 and MC4R barr agon -0.6.
Screening Cc1nc(SCCc2ccccc2)[nH]c(=O)c1C returned TbMetRS inhib -0.2, iPSC survival up 0.8, Exocytosis inh -2.0, ABCB6 inh MLPCN 96.0, MC4R antag cAMP 6.0 and MC4R barr agon -1.1.
c1coc(CN2CNc3nc4ccccc4n3C2)c1 was read as TbMetRS inhib -0.1, iPSC survival up -0.3, Exocytosis inh -7.7, ABCB6 inh MLPCN 101.0, MC4R antag cAMP -3.1 and MC4R barr agon 3.8.
CN(C)c1cccc(C(=O)N2CCCC(CCC(=O)NCc3ccccc3F)C2)c1 (stereo unspecified) was read as TbMetRS inhib -0.5, iPSC survival up -0.1, Exocytosis inh 5.9, ABCB6 inh MLPCN 84.0, MC4R antag cAMP 0.7 and MC4R barr agon -0.5.
`CS(=O)(=O)Nc1ccc2c3c(cccc13)CC2` gave TbMetRS inhib -0.8, iPSC survival up 19.9*, Exocytosis inh -5.0, ABCB6 inh MLPCN 97.0, MC4R antag cAMP -6.3 and MC4R barr agon -2.0.
For CCN(CC(=O)Nc1c(F)cccc1F)C(=O)c1ccc(Cl)c(S(=O)(=O)N2CCCC2)c1 the results were TbMetRS inhib -0.3, iPSC survival up 2.3, Exocytosis inh 3.0, ABCB6 inh MLPCN 96.0, MC4R antag cAMP -1.7 and MC4R barr agon -1.9.
`O=C(CCc1cn(Cc2ccc(F)cc2)c2ccccc12)N1CCOCC1` gave TbMetRS inhib -0.2, iPSC survival up -0.9, Exocytosis inh 7.4, ABCB6 inh MLPCN 97.0, MC4R antag cAMP 2.6 and MC4R barr agon -2.1.
For COc1ccc([C@H]2[C@H](C(=O)OC(C)(C)C)N3N=Cc4ccccc4C3C23C(=O)c2ccccc2C3=O)cc1OC (stereo partly specified) the results were TbMetRS inhib -0.5, iPSC survival up -1.2, Exocytosis inh 63.4*, ABCB6 inh MLPCN 101.0, MC4R antag cAMP 3.1 and MC4R barr agon -2.8.
C=CCNC(=O)c1ccc(OC)cc1 was read as TbMetRS inhib -0.1, iPSC survival up -0.5, Exocytosis inh -6.8, ABCB6 inh MLPCN 99.0, MC4R antag cAMP 13.3 and MC4R barr agon 0.0.
Screening Cc1ccc(NC(=O)CSC2=Nc3ccccc3C3CC=NN23)c(C)c1 (stereo unspecified) returned TbMetRS inhib -0.1, iPSC survival up -0.4, Exocytosis inh 3.0, ABCB6 inh MLPCN 97.0, MC4R antag cAMP -3.0 and MC4R barr agon -2.0.
For O=C(N/N=C/c1cn(-c2ccccc2)nc1-c1cc2ccccc2o1)c1ccncc1 the results were TbMetRS inhib -0.1, iPSC survival up -2.4, Exocytosis inh 10.9, ABCB6 inh MLPCN 89.0, MC4R antag cAMP 19.9 and MC4R barr agon 0.2.
